Assay [1] concerns RS11846 cells. Put plainly: Transwell migration of RS11846 cells. Format: cell-based. The following applies: transwell assay.
Assay [2] deals with T1, EBI2 (Homo sapiens, UniProt P32249). Put plainly: Radioligand binding to membranes from EBI2 expressing CHO cells.
Assay [3] concerns the target T1, EBI2. The assay can be described thus: GTPγ35S binding functional assay. Format: biochemical. On the technique in general: Binding of GTPγS marks nucleotide exchange on a G protein.
Assay [4] concerns the target T1, EBI2. The assay can be described thus: Calcium mobilization. Format: cell-based.
For assay [5], the target named is T1, EBI2. Format: cell-based.
Assay [6] concerns Membranes from parental cells lacking EBI2 receptor. The assay can be described thus: Radioligand binding to membranes from parental cells lacking EBI2. As to conditions: data not shown.
Assay [7] concerns bone marrow-derived dendritic cells. The assay can be described thus: Transwell migration of bone marrow-derived dendritic cells. As to conditions: transwell assay. Format: cell-based, mice. Put shortly:
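Dendritic cells derived from the bone marrow of wild-type and Ebi2(−/−) mice, tested side by side for transwell migration toward oxysterol test compounds. Samples run in quadruplicate.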

In assay [8] the test system is 31 different GPCRs. The assay can be described thus: Panel of GPCR assays. Format: cell-based.
In assay [9] the test system is 8 different nuclear hormone receptors including LXR. Put plainly: Panel of reporter gene assays against nuclear hormone receptors. The following applies: 8 nuclear hormone receptors including LXR. Format: cell-based. (In general: Reporter assays use an easily measured gene product as a stand-in for the process of interest.)
The subject of assay [10] is EBV-infected human B cell line. The assay can be described thus: Transwell migration of EBV-infected B cells. Format: cell-based. The following applies: transwell assay; bell shaped activity curve. Put shortly: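 Transwell chemotaxis of an EBV-infected human B cell line toward oxysterol test compounds in the lower chamber. Samples run in duplicate.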
For assay [11], the system named is Parental cells lacking the EBI2 receptor. Put plainly: Calcium mobilization in parental cell line lacking EBI2. Format: cell-based. The following applies: parental cell line without EBI2. (In general: Calcium flux is commonly read through the fluorescence of an indicator in the cells.)
For assay [12], the system named is EBI2 expressing cell line (M12). Put plainly: Migration bioassay with EBI2 expressing reporter cell line. Format: cell-based. As to conditions: attraction of EBI2 expressing cell line (Fig. S8c). A digest of the protocol:
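Chemoattraction bioassay: M12 reporter cells, with or without EBI2, exposed to the oxysterol ligand; read-out is migration of cells toward it. The same assay was also run on spleen and lymph node tissue extracts from wild-type and Ch25h-deficient mice.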

[13] abbreviates: read-out: [^3H]-7α, 25-OHC Binding IC50, displacement of 10 nM 3H-7α, 25-OHC from membranes of EBI2 expressing CHO cells, n = 3-4, ± standard deviation.
Setting [14] is: read-out: GTPγ^35S Binding EC50, n = 3-4, ± standard deviation.
[15] abbreviates: read-out: Ca^2+ Fluorescence EC50, FLIPR, CHO cells stably expressing EBI2, n = 3-4, ± standard deviation.

Like-named read-outs stand apart in the source and are kept apart here. Some results are limits rather than exact numbers.

T1 sequence (P32249 whole entry): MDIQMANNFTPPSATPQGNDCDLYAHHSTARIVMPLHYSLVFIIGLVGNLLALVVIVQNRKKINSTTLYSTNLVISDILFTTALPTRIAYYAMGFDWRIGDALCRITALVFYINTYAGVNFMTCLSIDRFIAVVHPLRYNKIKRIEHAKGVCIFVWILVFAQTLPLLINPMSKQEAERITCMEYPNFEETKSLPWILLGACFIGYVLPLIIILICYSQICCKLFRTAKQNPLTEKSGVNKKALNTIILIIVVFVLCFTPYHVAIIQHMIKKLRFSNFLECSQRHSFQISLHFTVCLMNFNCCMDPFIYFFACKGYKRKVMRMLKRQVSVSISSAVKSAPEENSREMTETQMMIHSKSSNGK

On to pertussis toxin, for which the “effect on oxysterol-mediated attraction of RS11846 cells” value in [1] (presence of pertussis toxin) is recorded as “could be blocked”.

For the molecule `C[C@H](CCCC(C)(C)O)[C@H]1CC[C@H]2[C@@H]3CC=C4C[C@@H](O)CC[C@]4(C)[C@H]3CC[C@]12C` [25-OHC], the IC50 in [2] (setting [13]) is above 10000 nM. Further, the EC50 came out at 727 ± 232 nM in assay [3] (setting [14]) and 3030 ± 2640 nM in [4] (setting [15]).

The molecule `C[C@H](CCCC(C)(C)O)[C@H]1CC[C@H]2[C@@H]3[C@@H](O)C=C4C[C@@H](O)CC[C@]4(C)[C@H]3CC[C@]12C` [7β, 25-OHC, cholest-5-ene-3β, 7β, 25-triol] yielded an EC50 in assay [5] of around 50 nM.

On to `C[C@@H](CO)CCC[C@@H](C)[C@H]1CC[C@H]2[C@@H]3[C@@H](O)C=C4C[C@@H](O)CC[C@]4(C)[C@H]3CC[C@]12C` [7β, 27-OHC], for which the IC50 in [2] (setting [13]) was above 10000 nM. Besides, the EC50 in assay [3] (setting [14]) was 125 ± 66 nM; in assay [4] (setting [15]) it was 310 ± 261 nM.

For `[3H]C1(O)C=C2CC(O)CCC2(C)C2CCC3(C)C(C(C)CCCC(C)(C)O)CCC3C21` (stereo not drawn) [[^3H]-7α, 25-OHC], the “binding of radioligand to membranes from parental cells” value in [6] is reported as “did not bind”.

The molecule `CC(C)CCC[C@@H](C)[C@H]1CC[C@H]2[C@@H]3CC=C4C[C@@H](O)CC[C@]4(C)[C@H]3CC[C@]12C` [cholesterol] had an IC50 in assay [2] above 10000 nM. Moreover, the EC50 in assay [3] and in assay [4] was above 10000 nM each time.

For the molecule `C[C@H](CCCC(C)(C)O)[C@H]1CC[C@H]2[C@@H]3[C@H](O)C=C4C[C@@H](O)CC[C@]4(C)[C@H]3CC[C@]12C` [7α, 25-OHC, 5-cholesten-3β, 7α, 25-triol], in assay [7], the “migration of BMDC from wild type and Ebi2(−/−) animals” value was “only wild type cells migrate”. For the same molecule, the EC50 in assay [4] was found to be 2 ± 2 nM. For the same molecule, the “interaction with other GPCRs” value in assay [8] is on record as “In none of these assays did we see a significant interaction”. The “chemoattraction of RS11846 cells” value in assay [1] (bell shaped activity curve) is given as “can potently attract”. For the same molecule, the “interaction with nuclear hormone receptors” value in [9] is “In none of these assays did we see a significant interaction”. The “chemoattraction of EBV-infected B cells” value in [10] was “can potently attract”. Moreover, the “calcium response of parental cells lacking EBI2” value in assay [11] is “did not respond”. For the same molecule, the sensitivity of bioassay entry in assay [12] is recorded as “subnanomolar sensitivity”.

Take `[3H]C1(O)C=C2CC(O)CCC2(C)C2CCC3(C)C(C(C)CCCC(C)(C)O)CCC3C21` (stereo not drawn) [[^3H]-7β, 25-OHC]: in assay [2] (EBI2 membranes), the “specific binding of radioligand to EBI2 membranes” value is “no specific binding”.

As for `CO[C@H]1C=C2C[C@@H](O)CC[C@]2(C)[C@H]2CC[C@]3(C)[C@@H]([C@H](C)CCCC(C)C)CC[C@H]3[C@H]12` [7-methoxy derivate of 7β-OHC], in assay [5] (initial test of candidates (Fig. S3)), the “activation of EBI2” value is “did not activate EBI2”.

Regarding `C[C@@H](CO)CCC[C@@H](C)[C@H]1CC[C@H]2[C@@H]3[C@H](O)C=C4C[C@@H](O)CC[C@]4(C)[C@H]3CC[C@]12C` [7α, 27-OHC], the IC50 in assay [2] (setting [13]) was determined as 362 ± 32 nM. Moreover, the EC50 in [3] (setting [14]) worked out at 5 ± 2 nM; in assay [4] (setting [15]), 5 ± 4 nM. In addition, the “interaction with other GPCRs” value in assay [8] is recorded as “In none of these assays did we see a significant interaction”. Further, the “interaction with nuclear hormone receptors” value in [9] is listed as “In none of these assays did we see a significant interaction”.

As a reminder, the IC50 is the concentration that inhibits the measured activity by half. Broadly, the EC50 is the concentration at which the effect is half-maximal.
